Many of the other results were omitted from the sample, so hits are more common in it than they were.
PTEN del growth: growth suppression of PTEN-null HCT116, primary screen, cell-based, CellTiter-Glo. viability, % at 10 µM. AID 827, 2007. hit rate 1.2% among 140,000. HCT116 PTEN-null viability, 60 h; stronger effect = lower value;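 active = viability at or below a set limit, 4 SD under the median of all tested compounds, cut at about 3.7% in these data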;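 note: PTEN knockout HCT116 line with beta catenin targeted HCT116 as companion control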
PTK2B oligo ant: antagonists of Pyk2 self-association, primary screen, Q293 cells, FERM NanoBiT luminescence, HTS; stronger effect = lower value; Protein-tyrosine kinase 2-beta (Homo sapiens), Q14289; z-score (the deposit names both 25 µM and 10 µM); AID 1347419, 2020; hit rate 0.83% among 99,000;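 active = Z-score of -3 or lower, scaled per plate to the spread of control and sample wells; inactive = z-score above -3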;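 note: negative z-score means lost luminescence so less FERM oligomerization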
HUVEC prolif 384: inhibitors of HUVEC proliferation, primary screen, cell-based, 384-well. CellTiter-Glo luminescence, 72 h; stronger effect = lower value. viability, % at 10 µM (by protocol). hit rate 1.1% among 86,000. AID 648, 2007;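 active = viability at or below 30%; inactive = viability above 30%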;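 note: 100% = median luminescence of DMSO-only cell control wells on each plate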
HCT116 bCat-KO: primary screen for growth suppressors in beta-catenin knockout HCT116 cells (colon tumor, human); HCT116 beta-catenin knockout viability, CellTiter-Glo, 60 h; stronger effect = lower value; viability, % at 10 µM; hit rate 1.5% among 140,000;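 active = viability at or under a set limit, the compound median less 4 SD, cut at about 6% in these data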;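 note: 0% = Hyamine 1622 control at 20 µM and 100% = untreated cell control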
Fibroblast inh: antiproliferative effect on LL 47 fibroblasts – human, LL 47 cells, CellTiter-Glo luminescence, primary screen; LL 47 human lung fibroblast viability, ATP luminescence; stronger effect = lower value; viability, % at 10 µM; hit rate 1.1% among 85,000;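 active = viability at or below 50% in the single dose screen; inactive = viability above 50%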;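 note: compound exposure lasted 72 h before the ATP readout; 100% = median luminescence of untreated cell-only wells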
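Material: human lung fibroblast line LL 47, low passage; Evaluation: viability percentage against median untreated-cell control; Buffer or medium: 15% FBS in IMEM; Incubation: 72 h compound exposure at 37 °C after overnight plating; Dosing: 0.1% DMSO in all compound wells; Measured by: CellTiter-Glo luminescence.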
H69AR growth 86K: proliferation blockers of H69AR lung cancer cells, primary screen, cell-based, human, 86K library | H69AR lung tumor viability, ATP luminescence, 72 h; stronger effect = lower value | viability, % at 10 µM | hit rate 6% among 85,000 | AID 598, 2007;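 active = viability at or below 40%; inactive = viability above 40%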;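 note: multidrug resistant small cell line overexpressing MRP-1 efflux transporter; 100% = mean luminescence of untreated control wells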
Active calls of the source: *; / = no result given.

SMILES	PTEN del growth	PTK2B oligo ant	HUVEC prolif 384	HCT116 bCat-KO	Fibroblast inh	H69AR growth 86K
COC(=O)c1cc(=O)n(Cc2ccco2)c(=Nc2ccc(F)c(Cl)c2)s1	5	/	3.1*	1.6*	7.9*	1.5*
C(=N\Nc1ncnc2sc3c(c12)CCC3)/c1ccncc1	3.3*	-1.1	/	10	/	/
CCCc1nc2sc3c(=O)n(N)cnc3c2c2c1CCCC2	85	/	/	86	/	/
CN1CCN(C2=C(Cl)C(=O)N(c3cccc(Cl)c3)C2=O)CC1	99	0.22	85	99	91	86
COc1ccc(S(=O)(=O)CCC(=O)N(C)c2ccc(OC)cc2OC)cc1	0.4*	-1.1	103	0.5*	103	94
N#CCCN(C(=O)Nc1ccc(Cl)c(Cl)c1)c1ccccc1	89	/	/	95	/	/
O=C(Nc1ccc(CN2CCOCC2)cc1)c1ccc(-c2cccc(Cl)c2)o1	4	-1.3	45	1.9*	71	31*
Cc1ccccc1Cc1c(C)nc2c(C(=O)NCc3ccc4c(c3)OCO4)cnn2c1C	73	-0.28	71	85	96	29*
Fc1cccc2sc(Nc3nnc(-c4ccccc4)o3)nc12	17	-1.3	6.8*	24	56	57
CC(C)(C)c1ccc(OCC(=O)NNC(=S)NC(=O)c2ccccc2[N+](=O)[O-])c(Br)c1	66	/	/	56	/	/
Cc1nnc(SCC(=O)NC(C)(C)C)n1C1CCCCC1	92	/	/	101	/	/
O=c1oc(-c2ccc(Br)o2)nc2ccccc12	96	-1.4	97	88	98	72
CC(C)n1cc(NC(=O)c2cc(-c3ccccc3)on2)cn1	25	0.37	70	24	73	21*
CN(C)S(=O)(=O)c1ccc(NC(=O)c2cc3ccccc3o2)cc1	75	-0.47	/	82	/	/
Cc1c(CN(C)C)c2c(n1Cc1ccccc1)C(=O)c1ccccc1-2	37	-1.3	62	48	75	38*
O=C(CN(Cc1ccccc1)C(=O)CSc1nnc(COc2ccccc2)o1)NC1CCCC1	71	0.23	94	70	97	73
Cc1ccc(-c2cc(C(F)F)n3ncc(C(=O)Nc4c(C)nn(Cc5ccccc5Cl)c4C)c3n2)cc1	1.4*	-1.6	/	2.4*	/	/
COc1cc(OC)c(OC)cc1CN1CCN(Cc2cccn2C)CC1	100	/	/	85	/	/
COc1ccc(CNC(=O)CSc2ncnc3nc[nH]c23)cc1	98	1.1	80	98	100	87
O=C1[O][Bi][O]c2ccccc21	/	/	103	/	98	91
FC(F)(F)c1cc(-c2ccco2)nc(NCc2cccnc2)n1	52	0.06	55	47	96	29*
COc1ccc(CN(C(=O)CO/N=C/c2ccccc2)c2ccccc2C(=O)O)cc1	103	/	/	92	/	/
COc1ccc(N(C(=O)Cn2nnc3ccccc32)C(C(=O)NCc2ccco2)c2ccc(C)o2)cc1 (stereo not drawn)	91	-0.87	92	106	92	94
O=C1CCc2cc(S(=O)(=O)N3CCC(C(=O)NC4CCCCCCC4)CC3)ccc2N1	98	/	88	89	94	89
Cc1sc2c(=O)n3c(nc2c1C(=O)NC1CCCCC1)CCCCC3	72	-0.82	89	70	95	39*
SMILES	PTEN del growth	PTK2B oligo ant	HUVEC prolif 384	HCT116 bCat-KO	Fibroblast inh	H69AR growth 86K
O=C(CCCn1c(=O)c2sccc2n(Cc2ccc(F)cc2)c1=O)NCc1ccco1	58	-0.8	69	61	96	22*
COc1ccc(NC(=O)Nc2nccs2)cc1	53	-0.2	57	46	86	20*
Cc1ccc(/C=c2\s/c(=C(/C#N)C(=O)N3CCCC3)n(Cc3ccco3)c2=O)s1	48	-0.21	59	54	97	37*
Cc1ccc(C=Nc2ccccc2C(N)=O)s1	14	/	/	16	/	/
CN(C)c1ccc(/C=C/C(O)=C2/C(=O)N(C)C3(C)CC2c2ccccc2O3)cc1 (stereo not drawn)	52	/	91	56	96	21*
CCCN(CCC)S(=O)(=O)c1cc(Br)cc2c1N(C(=O)CC)CC2	66	-0.73	97	72	95	69
COc1ccc2c(c1)c1nc3ccccc3nc1n2CC(=O)OC(C)C	3.7*	-0.52	57	2.3*	39*	18*
Cc1ccc(CSc2nnc(-c3cccnc3)o2)cc1	105	1.8	104	105	112	88
COc1cc(CC(=O)OCC(=O)c2ccc3c(c2)OCCO3)cc(OC)c1OC	12	0.94	38	15	53	33*
CN1CCN(CCCN2c3ccccc3Sc3ccc(C(F)(F)F)cc32)CC1	1.5*	/	2.4*	1.7*	62	0.6*
c1ccc(-c2csc(-n3cnnn3)n2)cc1	88	0.22	96	93	99	101
Cc1ccc2c(COn3nnc4ccc(S(=O)(=O)N(C)C)cc43)cc(=O)oc2c1C	95	/	83	96	99	33*
COP(=O)(/C=C/c1ccccc1)C(O)c1ccc(F)cc1 (stereo not drawn)	103	1.1	106	117	104	86
CCOC(=O)CN(Cc1sccc1C)C(=O)Nc1ccc(OC)cc1OC	96	/	/	98	/	/
O=C(NCc1ccco1)Nc1ccc2nsnc2c1	59	0.17	98	63	100	31*
Cc1ccc(S(=O)(=O)N(C)CCCC(=O)Nc2ccc(C)cc2C)cc1	80	/	/	83	/	/
CCOC(=O)c1cnc(SCC(=O)Nc2sc(C)c(C)c2C#N)nc1N	3.1*	0.42	61	2.8*	52	94
COc1cc(OC)cc(C(=O)Nn2cc(C(=O)Nc3ccc(F)cc3F)c3ccccc3c2=O)c1	80	/	/	74	/	/
CCOc1ccc(N(CC(=O)Nc2ccccc2C)S(=O)(=O)c2c(C)noc2C)cc1	12	/	50	10	49*	19*
Cc1cc2nc(C3CCN(Cc4nnnn4Cc4cccs4)CC3)[nH]c2cc1C	18	-0.2	64	25	62	15*
COC(=O)c1c(O)cc(C(C)(C)C)n(-c2ccc(F)cc2)c1=O	109	/	/	88	/	/
CCOc1cc(N2CCOCC2)c(OCC)cc1NC(=O)c1cc(-c2ccco2)nc2ccccc12	66	-0.75	15*	71	9.1*	4.0*
Cc1ccccc1CS(=O)(=O)c1snnc1C	91	-0.5	/	96	/	/
CCOc1cc(CNc2ccc(N(C)C)cc2)cc(Br)c1OCC(=O)NC(C)(C)C	69	0.36	/	76	/	/
Cn1c(C(=O)OC(C(=O)NC2CCCCC2)c2cccnc2)cc2sccc21 (stereo not drawn)	92	-1.1	98	101	101	93
Cn1c(C2CCCN2C(=O)OC(C)(C)C)n[nH]c1=S (stereo not drawn)	107	0.23	96	88	92	1.8*

Screening results deposited in PubChem by several laboratories.
